Assay results: publication PMC2831464 (Clinical cancer research : an official journal of the …, 2010)
“And” between values parts separate entries of the source, which are not always exact repeats. Identical values can stand only once. “Also recorded” adds a separate entry of the source.

Key:
[1] = Plasma pharmacokinetics of AR-67 lactone and carboxylate; type: in vivo, human; settings: for Cmax, total: observed at 45 min of 1-hr infusion
Method in brief: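 Test compound was given as a 1-h IV infusion daily × 5. Heparinized blood was drawn on days 1 and 4 of cycle 1: pre-dose, 5, 45 and 65 min, and 1.5, 2, 4, 6, 8 and 24 h after infusion start. Plasma lactone and carboxylate were quantified by validated HPLC-fluorescence. Parameters were noncompartmental. Cmax was the observed 45-min value. Half-life required ≥3 elimination-phase points.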

[2] = system: refractory solid malignancies; assay: Tumor response per RECIST v1.0; type: in vivo, human
UGT1A1 = settings: cited from earlier work
CYP3A4 = settings: in-vitro data; cited from earlier work
[3] = day 1 cycle 1, 1.2 mg/m^2 (n=2), mean
[4] = day 1 cycle 1, 1.67 mg/m^2 (n=3), mean
[5] = day 1 cycle 1, 2.34 mg/m^2 (n=3), mean
[6] = day 1 cycle 1, 3.23 mg/m^2 (n=3), mean
[7] = day 1 cycle 1, 4.5 mg/m^2 (n=1)
[8] = day 1 cycle 1, 6.3 mg/m^2 (n=1)
[9] = day 1 cycle 1, 7.5 mg/m^2 (n=7), mean
[10] = day 1 cycle 1, 8.9 mg/m^2 (n=4), mean
[11] = day 1 cycle 1, 12.4 mg/m^2 (n=2), mean
[12] = day 4 cycle 1, 1.2 mg/m^2 (n=1)
[13] = day 4 cycle 1, 1.67 mg/m^2 (n=3), mean
[14] = day 4 cycle 1, 2.34 mg/m^2 (n=3), mean
[15] = day 4 cycle 1, 3.23 mg/m^2 (n=3), mean
[16] = day 4 cycle 1, 4.5 mg/m^2 (n=1)
[17] = day 4 cycle 1, 6.3 mg/m^2 (n=1)
[18] = day 4 cycle 1, 7.5 mg/m^2 (n=7), mean
[19] = day 4 cycle 1, 8.9 mg/m^2 (n=4), mean
[20] = day 4 cycle 1, 12.4 mg/m^2 (n=2), mean

CC[C@@]1(O)C(=O)OCc2c1cc1n(c2=O)Cc2c-1nc1ccc(O)cc1c2[Si](C)(C)C(C)(C)C [AR-67, 7-t-butyldimethylsilyl-10-hydroxycamptothecin]
clearance with increasing dosage ([1]; 1.2–12.4 mg/m^2/day): clearance was constant | decrease in AUC between days 1 and 4 ([1]; all patients, dexamethasone co-treatment): ~ 20% | drug accumulation on day 4 ([1]; daily × 5 dosing, cycle 1): No drug accumulation was observed; also recorded: no evidence of accumulation | Clearancetotal [1, 3]: 13.8 L/hr/m^2 | Lactone AUC(0−∞) [1, 3]: 81 ng·h/mL | Total AUC(0−∞) [1, 3]: 88 ng·h/mL | Vss, total [1, 3]: 7.4 L/m^2 | Cmax, total [1, 3]: 77.6 ng/mL | Clearancetotal [1, 4]: 13.2 L/hr/m^2 | Lactone AUC(0−∞) [1, 4]: 117 ng·h/mL | Total AUC(0−∞) [1, 4]: 128 ng·h/mL | Vss, total [1, 4]: 13.1 L/m^2 | Cmax, total [1, 4]: 96.9 ng/mL | Clearancetotal [1, 5]: 14.1 L/hr/m^2 | Lactone AUC(0−∞) [1, 5]: 186 ng·h/mL | Total AUC(0−∞) [1, 5]: 201 ng·h/mL | Vss, total [1, 5]: 13.5 L/m^2 | Cmax, total [1, 5]: 158.9 ng/mL | Clearancetotal [1, 6]: 11.6 L/hr/m^2 | Lactone AUC(0−∞) [1, 6]: 269 ng·h/mL | Total AUC(0−∞) [1, 6]: 290 ng·h/mL | Vss, total [1, 6]: 9.6 L/m^2 | Cmax, total [1, 6]: 221.9 ng/mL | Clearancetotal [1, 7]: 21 L/hr/m^2 | Lactone AUC(0−∞) [1, 7]: 179 ng·h/mL | Total AUC(0−∞) [1, 7]: 214 ng·h/mL | Vss, total [1, 7]: 32.7 L/m^2 | Cmax, total [1, 7]: 117.8 ng/mL | Clearancetotal [1, 8]: 12.9 L/hr/m^2 | Lactone AUC(0−∞) [1, 8]: 334 ng·h/mL | Total AUC(0−∞) [1, 8]: 490 ng·h/mL | Vss, total [1, 8]: 51.6 L/m^2 | Cmax, total [1, 8]: 168.5 ng/mL | Clearancetotal [1, 9]: 13.1 L/hr/m^2 | Lactone AUC(0−∞) [1, 9]: 498 ng·h/mL | T(1/2)total [1, 9]: 1.4 h | Total AUC(0−∞) [1, 9]: 581 ng·h/mL | Vss, total [1, 9]: 18.7 L/m^2 | Cmax, total [1, 9]: 349.7 ng/mL | Clearancetotal [1, 10]: 18.9 L/hr/m^2 | Lactone AUC(0−∞) [1, 10]: 471 ng·h/mL | T(1/2)total [1, 10]: 1.6 h | Total AUC(0−∞) [1, 10]: 502 ng·h/mL | Vss, total [1, 10]: 30.1 L/m^2 | Cmax, total [1, 10]: 290.6 ng/mL | Clearancetotal [1, 11]: 15.8 L/hr/m^2 | Lactone AUC(0−∞) [1, 11]: 686 ng·h/mL | T(1/2)total [1, 11]: 1.1 h | Total AUC(0−∞) [1, 11]: 786 ng·h/mL | Vss, total [1, 11]: 18.1 L/m^2 | Cmax, total [1, 11]: 464.7 ng/mL | Clearancetotal ([1]; day 1 cycle 1, All dosage levels (N=26), mean): 14.5 ±4.1 L/hr/m^2 and 14.5 L/hr/m^2 | T(1/2)total ([1]; day 1 cycle 1, All dosage levels, mean): 1.4 h | Clearancetotal [1, 12]: 23.6 L/hr/m^2 | Lactone AUC(0−∞) [1, 12]: 49 ng·h/mL | Total AUC(0−∞) [1, 12]: 51 ng·h/mL | Vss, total [1, 12]: 15.6 L/m^2 | Cmax, total [1, 12]: 51.6 ng/mL | Clearancetotal [1, 13]: 16.7 L/hr/m^2 | Lactone AUC(0−∞) [1, 13]: 109 ng·h/mL | Total AUC(0−∞) [1, 13]: 115 ng·h/mL | Vss, total [1, 13]: 16.3 L/m^2 | Cmax, total [1, 13]: 74.6 ng/mL | Clearancetotal [1, 14]: 15.3 L/hr/m^2 | Lactone AUC(0−∞) [1, 14]: 137 ng·h/mL | Total AUC(0−∞) [1, 14]: 154 ng·h/mL | Vss, total [1, 14]: 7.9 L/m^2 | Cmax, total [1, 14]: 137.8 ng/mL | Clearancetotal [1, 15]: 13.3 L/hr/m^2 | Lactone AUC(0−∞) [1, 15]: 236 ng·h/mL | Total AUC(0−∞) [1, 15]: 255 ng·h/mL | Vss, total [1, 15]: 10.6 L/m^2 | Cmax, total [1, 15]: 195 ng/mL | Clearancetotal [1, 16]: 24.2 L/hr/m^2 | Lactone AUC(0−∞) [1, 16]: 149 ng·h/mL | Total AUC(0−∞) [1, 16]: 186 ng·h/mL | Vss, total [1, 16]: 45.3 L/m^2 | Cmax, total [1, 16]: 82.5 ng/mL | Clearancetotal [1, 17]: 14.7 L/hr/m^2 | Lactone AUC(0−∞) [1, 17]: 327 ng·h/mL | Total AUC(0−∞) [1, 17]: 429 ng·h/mL | Vss, total [1, 17]: 35.3 L/m^2 | Cmax, total [1, 17]: 166.4 ng/mL | Clearancetotal [1, 18]: 16.8 L/hr/m^2 | Lactone AUC(0−∞) [1, 18]: 411 ng·h/mL | T(1/2)total [1, 18]: 1.8 h | Total AUC(0−∞) [1, 18]: 478 ng·h/mL | Vss, total [1, 18]: 25.6 L/m^2 | Cmax, total [1, 18]: 308.6 ng/mL | Clearancetotal [1, 19]: 18.6 L/hr/m^2 | Lactone AUC(0−∞) [1, 19]: 397 ng·h/mL | T(1/2)total [1, 19]: 1.4 h | Total AUC(0−∞) [1, 19]: 507 ng·h/mL | Vss, total [1, 19]: 27.5 L/m^2 | Cmax, total [1, 19]: 276.7 ng/mL | Clearancetotal [1, 20]: 19.8 L/hr/m^2 | Lactone AUC(0−∞) [1, 20]: 551 ng·h/mL | T(1/2)total [1, 20]: 1.7 h | Total AUC(0−∞) [1, 20]: 663 ng·h/mL | Vss, total [1, 20]: 28.9 L/m^2 | Cmax, total [1, 20]: 358.5 ng/mL | Clearancetotal ([1]; day 4 cycle 1, All dosage levels (N=25), mean): 17.4 ±5.2 L/hr/m^2 and 17.4 L/hr/m^2 | T(1/2)total ([1]; day 4 cycle 1, All dosage levels, mean): 1.6 h | lactone form as share of the total AR-67 AUC (lactone + carboxylate) ([1]; human plasma, mean (±SD)): 87.5% and ~ 87.5% | increase of mean clearance of total AR-67 from day 1 to day 4 ([1]; p=0.0031, Wilcoxon signed rank): 20% | elimination half-life ([1]; patients, iv): ~ 1.4 hr | elimination profile ([1]; plasma, MTD cohort): bi-exponential profile | share of the total concentration in the lactone form ([1]; plasma, at each time point, all patients): Greater than 80% | subjects with stable disease ([2]; 22 subjects evaluable): Four | duration of prolonged partial response ([2]; one patient): > 16 months | response per RECIST v1.0 ([2]; one subject, squamous cell carcinoma of the lung (NSCLC), dosage level 5.5, ten cycles): prolonged partial response | time after end of cycle 10 with partial response maintained ([2]; recurrent NSCLC patient, 10 cycles, as of this writing): ≥ 7 months | UGT1A1 mediated glucuronidation (UGT1A1): does not undergo | substrate for CYP3A4 (CYP3A4): is a substrate
